Data published in ChEMBL document CHEMBL4020716, “The synthesis and evaluation of new butadiene derivatives as tubulin polymerization inhibitors” (Bioorg Med Chem, 2017).
pIC50: −log10 of the molar value. One block for each compound: values may come before it. Calls of active or inactive are those of the source. The calls are words filed in the database; no cut-off is given here.

Legend:
[1] = test system: A549; experiment: Antiproliferative activity against human A549 cells after 48 hrs by MTT assay; assay type: functional, cell-based; settings: A549, 48 h
Summary of the method: (§1)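 Cells in logarithmic growth were seeded at 5 × 10^3 cells/well and left for 24 h, then exposed to a range of compound concentrations for 48 h. MTT (5 mg/mL) was added for 4 h, the formazan was dissolved in DMSO and absorbance read at 570 nm. IC50 is the concentration giving 50% growth inhibition, from at least three independent experiments, mean ± SD. Culture: DMEM, 10% heat-inactivated FBS, penicillin/streptomycin, 37 °C, 5% CO2.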

[2] = test system: MCF7; experiment: Antiproliferative activity against human MCF7 cells after 48 hrs by MTT assay; assay type: functional, cell-based; settings: MCF7, 48 h; summary of the method: as §1
[3] = test system: HeLa; experiment: Antiproliferative activity against human HeLa cells after 48 hrs by MTT assay; assay type: functional, cell-based; summary of the method: as §1
[4] = test system: PC-3; experiment: Antiproliferative activity against human PC3 cells after 48 hrs by MTT assay; assay type: functional, cell-based; settings: PC-3, 48 h; summary of the method: as §1
[5] = test system: A2780; experiment: Antiproliferative activity against human A2780 cells after 48 hrs by MTT assay; assay type: functional, cell-based; settings: A2780, 48 h; summary of the method: as §1
[6] = test system: HeLa; experiment: Induction of apoptosis in human HeLa cells assessed as necrotic cells at 25 nM after 24 hrs by Annexin-V/FITC/propidium iodide staining-based flow cytometry method (reference value: 0.04%); assay type: functional
[7] = test system: HeLa; experiment: Induction of apoptosis in human HeLa cells assessed as early apoptotic cells at 50 nM after 24 hrs by Annexin-V/FITC/propidium iodide staining-based flow cytometry method (reference value: 0.59%); assay type: functional
[8] = test system: HeLa; experiment: Induction of apoptosis in human HeLa cells assessed as necrotic cells at 100 nM after 24 hrs by Annexin-V/FITC/propidium iodide staining-based flow cytometry method (reference value: 0.04%); assay type: functional
[9] = test system: HeLa; experiment: Induction of apoptosis in human HeLa cells assessed as late apoptotic cells at 100 nM after 24 hrs by Annexin-V/FITC/propidium iodide staining-based flow cytometry method (reference value: 0.26%); assay type: functional
[10] = test system: HeLa; experiment: Induction of apoptosis in human HeLa cells assessed as early apoptotic cells at 100 nM after 24 hrs by Annexin-V/FITC/propidium iodide staining-based flow cytometry method (reference value: 0.59%); assay type: functional
[11] = test system: HeLa; experiment: Induction of morphological changes in human HeLa cells assessed as microtubule shrinking at 25 to 100 nM after 24 hrs by Hoechst 33342 staining-based laser scanning confocal microscopic method; assay type: functional, cell-based
[12] = test system: HeLa; experiment: Induction of morphological changes in human HeLa cells assessed as membrane blebbing at 25 to 100 nM after 24 hrs by Hoechst 33342 staining-based laser scanning confocal microscopic method; assay type: functional, cell-based
[13] = test system: HeLa; experiment: Cell cycle arrest in human HeLa cells assessed as accumulation at G2/M phase at 25 nM after 24 hrs by propidium iodide staining-based flow cytometry method (reference value: 19.0%); assay type: functional
[14] = test system: HeLa; experiment: Induction of apoptosis in human HeLa cells assessed as live cells at 100 nM after 24 hrs by Annexin-V/FITC/propidium iodide staining-based flow cytometry method (reference value: 99.1%); assay type: functional
[15] = test system: HeLa; experiment: Induction of apoptosis in human HeLa cells assessed as late apoptotic cells at 25 nM after 24 hrs by Annexin-V/FITC/propidium iodide staining-based flow cytometry method (reference value: 0.26%); assay type: functional
[16] = Inhibition of porcine brain tubulin polymerization preincubated for 1 min followed by addition of tubulin measured every 60 s for 90 min by DAPI staining-based fluorescence assay; set-up: species or system Sus scrofa
[17] = test system: HeLa; experiment: Induction of morphological changes in human HeLa cells assessed as chromatin condensation at 25 to 100 nM after 24 hrs by Hoechst 33342 staining-based laser scanning confocal microscopic method; assay type: functional, cell-based
[18] = test system: HeLa; experiment: Induction of apoptosis in human HeLa cells assessed as live cells at 50 nM after 24 hrs by Annexin-V/FITC/propidium iodide staining-based flow cytometry method (reference value: 99.1%); assay type: functional
[19] = test system: HeLa; experiment: Induction of apoptosis in human HeLa cells assessed as late apoptotic cells at 50 nM after 24 hrs by Annexin-V/FITC/propidium iodide staining-based flow cytometry method (reference value: 0.26%); assay type: functional
[20] = test system: HeLa; experiment: Cell cycle arrest in human HeLa cells assessed as accumulation at G2/M phase at 100 nM after 24 hrs by propidium iodide staining-based flow cytometry method (reference value: 19.0%); assay type: functional
[21] = test system: HeLa; experiment: Induction of apoptosis in human HeLa cells assessed as live cells at 25 nM after 24 hrs by Annexin-V/FITC/propidium iodide staining-based flow cytometry method (reference value: 99.1%); assay type: functional
[22] = test system: HeLa; experiment: Cell cycle arrest in human HeLa cells assessed as accumulation at G2/M phase after 24 hrs by propidium iodide staining-based flow cytometry method; assay type: functional
[23] = test system: HeLa; experiment: Cell cycle arrest in human HeLa cells assessed as accumulation at G2/M phase at 50 nM after 24 hrs by propidium iodide staining-based flow cytometry method (reference value: 19.0%); assay type: functional
[24] = test system: HeLa; experiment: Induction of apoptosis in human HeLa cells assessed as necrotic cells at 50 nM after 24 hrs by Annexin-V/FITC/propidium iodide staining-based flow cytometry method (reference value: 0.04%); assay type: functional
[25] = test system: HeLa; experiment: Induction of apoptosis in human HeLa cells after 24 hrs by Annexin-V/FITC/propidium iodide staining-based flow cytometry method; assay type: functional, cell-based
[26] = test system: HeLa; experiment: Induction of apoptosis in human HeLa cells assessed as early apoptotic cells at 25 nM after 24 hrs by Annexin-V/FITC/propidium iodide staining-based flow cytometry method (reference value: 0.59%); assay type: functional

pIC50 [1]: 7.25
pIC50 [2]: 7.05
pIC50 [3]: 7.22
pIC50 [16]: 6.00
pIC50 [4]: 7.21
pIC50 [5]: 7.19
Structure (SMILES): C=C(/C(C)=C/c1ccc(OC)c(O)c1)c1cc(OC)c(OC)c(OC)c1
Activity [6]: 1.56%
Activity [7]: 29.8%
Activity [8]: 1.91%
Activity [9]: 4.77%
Activity [10]: 36.6%
Activity [11]: Active
Activity [12]: Active
Activity [13]: 30%
Activity [14]: 56.7%
Activity [15]: 3.32%
Activity [17]: Active
Activity [18]: 62.7%
Activity [19]: 5.8%
Activity [20]: 72%
Activity [21]: 79.1%
Activity [22]: Dose-dependent effect
Activity [23]: 43%
Activity [24]: 1.77%
Activity [25]: Dose-dependent effect
Activity [26]: 16%

pIC50 [1]: 8.40
pIC50 [2]: 8.30
pIC50 [3]: 8.30
pIC50 [4]: 8.05
pIC50 [5]: 8.52
Structure (SMILES): COc1ccc(/C=C(\C)C(=O)c2cc(OC)c(OC)c(OC)c2)cc1O

pIC50 [1]: 5.69
pIC50 [2]: 5.08
pIC50 [3]: 5.51
pIC50 [4]: 5.37
pIC50 [5]: 5.28
Structure (SMILES): CCC=C(/C(C)=C/c1ccc(OC)c(O)c1)c1cc(OC)c(OC)c(OC)c1

pIC50 [1]: 6.20
pIC50 [2]: 6.22
pIC50 [3]: 6.25
pIC50 [4]: 6.10
pIC50 [5]: 6.30
Structure (SMILES): CC=C(/C(C)=C/c1ccc(OC)c(O)c1)c1cc(OC)c(OC)c(OC)c1

pIC50 [1]: 5.61
pIC50 [2]: 5.40
pIC50 [3]: 5.51
pIC50 [4]: 5.35
pIC50 [5]: 5.53
Structure (SMILES): CCCC=C(/C(C)=C/c1ccc(OC)c(O)c1)c1cc(OC)c(OC)c(OC)c1

Second part, the compound before the results:

Structure (SMILES): CCC=C(/C=C/c1ccc(OC)c(N)c1)c1cc(OC)c(OC)c(OC)c1
pIC50 [1]: 6.40
pIC50 [2]: 6.31
pIC50 [3]: 6.50
pIC50 [4]: 6.55
pIC50 [5]: 6.61

Structure (SMILES): CO/C=C(\C=C\c1ccc(OC)c(O)c1)c1cc(OC)c(OC)c(OC)c1
pIC50 [1]: 5.80
pIC50 [2]: 5.49
pIC50 [3]: 5.25
pIC50 [4]: 5.27
pIC50 [5]: 5.65

Structure (SMILES): C=C(/C(C)=C/c1ccc(OC)cc1)c1cc(OC)c(OC)c(OC)c1
pIC50 [1]: 6.45
pIC50 [2]: 6.02
pIC50 [3]: 6.31
pIC50 [4]: 6.31
pIC50 [5]: 6.08

Structure (SMILES): C=C(/C=C/c1ccc(OC)c(N)c1)c1cc(OC)c(OC)c(OC)c1
pIC50 [1]: 6.86
pIC50 [2]: 6.10
pIC50 [3]: 6.63
pIC50 [4]: 6.25
pIC50 [5]: 6.24

Structure (SMILES): C=C(/C(C)=C/c1ccc(OC)c(F)c1)c1cc(OC)c(OC)c(OC)c1
pIC50 [1]: 6.66
pIC50 [2]: 6.39
pIC50 [3]: 6.32
pIC50 [4]: 6.45
pIC50 [5]: 6.25

Structure (SMILES): C=C(/C(C)=C/c1ccc(OC)c(N)c1)c1cc(OC)c(OC)c(OC)c1
pIC50 [1]: 6.57
pIC50 [2]: 6.45
pIC50 [3]: 6.54
pIC50 [4]: 6.34
pIC50 [5]: 6.55

Structure (SMILES): C=C(/C=C/c1ccc(OC)c(O)c1)c1cc(OC)c(OC)c(OC)c1
pIC50 [1]: 6.54
pIC50 [2]: 6.24
pIC50 [3]: 6.49
pIC50 [4]: 6.37
pIC50 [5]: 6.34

Structure (SMILES): CC=C(/C=C/c1ccc(OC)c(N)c1)c1cc(OC)c(OC)c(OC)c1
pIC50 [1]: 6.61
pIC50 [2]: 6.61
pIC50 [3]: 6.66
pIC50 [4]: 6.50
pIC50 [5]: 6.86
